Measurements taken from ChEMBL document CHEMBL1157799, “Creating an antibacterial with in vivo efficacy: synthesis and characterization of potent inhibitors of the bacterial cell division protein FtsZ with improved pharmaceutical properties” (J Med Chem, 2010).
≈ marks a conversion by molar mass, not a printed value. One block for each compound: values may come before it. Calls of active or inactive are those of the source. No cut-off for these calls is given here.

Columns and labels:
[1] = biological target: T1, Cell division protein FtsZ (Staphylococcus aureus) (UniProt P0A031); assay: Inhibition of Staphylococcus aureus ATCC 29213 FtsZ assessed as lowest drug level required for ballooning of cells by light microscopy
T1 sequence (whole entry): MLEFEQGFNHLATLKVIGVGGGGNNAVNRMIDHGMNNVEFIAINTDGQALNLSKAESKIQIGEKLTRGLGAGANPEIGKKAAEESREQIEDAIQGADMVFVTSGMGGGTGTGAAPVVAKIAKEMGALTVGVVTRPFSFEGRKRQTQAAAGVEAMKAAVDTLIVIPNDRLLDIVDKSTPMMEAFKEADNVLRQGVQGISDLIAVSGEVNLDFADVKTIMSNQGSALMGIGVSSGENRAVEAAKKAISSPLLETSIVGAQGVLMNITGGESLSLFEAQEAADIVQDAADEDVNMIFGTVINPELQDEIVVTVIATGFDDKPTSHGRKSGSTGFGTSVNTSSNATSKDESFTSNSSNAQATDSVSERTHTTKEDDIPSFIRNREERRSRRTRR
Summary of the method: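 Cocci examined by light microscopy for morphology. Value is the lowest concentration at which ballooning appears; WT is recorded when morphology is unchanged.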

[2] = biological target: T1, Cell division protein FtsZ (Staphylococcus aureus); assay: Inhibition of Staphylococcus aureus ATCC 29213 FtsZ assessed as appearance of enlarged cells at 2048 to 4096 ug/mL by light microscopy
Staphylococcus aureus [3] = assay: Antibacterial activity against Staphylococcus aureus ATCC 29213 by broth microdilution assay in presence of 2% bovine serum albumin; type: functional
Summary of the method: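 Broth microdilution MIC per CLSI recommendations, with 2% w/v bovine serum albumin added to the assay medium to track the effect of protein on antibacterial activity.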

Staphylococcus aureus [4] = assay: Antibacterial activity against Staphylococcus aureus ATCC 29213 by broth microdilution assay; type: functional
Summary of the method: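 Broth microdilution MIC per CLSI recommendations; reproducibility within one 2-fold dilution of the end point.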

Plasma [5] = assay: Plasma protein binding in mouse at 10 uM by equilibrium dialysis; type: ADME, cell-free
Summary of the method: (§1)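 Binding to plasma measured by equilibrium dialysis of a 10 µM compound solution. Reported as fraction unbound or percent bound.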

Cytochrome P450 3A4 = Cytochrome P450 3A4 (Homo sapiens, UniProt P08684); assay: Inhibition of human recombinant CYP3A4 by fluorescence assay; type: ADME
Sequence of Cytochrome P450 3A4 (P08684 whole entry): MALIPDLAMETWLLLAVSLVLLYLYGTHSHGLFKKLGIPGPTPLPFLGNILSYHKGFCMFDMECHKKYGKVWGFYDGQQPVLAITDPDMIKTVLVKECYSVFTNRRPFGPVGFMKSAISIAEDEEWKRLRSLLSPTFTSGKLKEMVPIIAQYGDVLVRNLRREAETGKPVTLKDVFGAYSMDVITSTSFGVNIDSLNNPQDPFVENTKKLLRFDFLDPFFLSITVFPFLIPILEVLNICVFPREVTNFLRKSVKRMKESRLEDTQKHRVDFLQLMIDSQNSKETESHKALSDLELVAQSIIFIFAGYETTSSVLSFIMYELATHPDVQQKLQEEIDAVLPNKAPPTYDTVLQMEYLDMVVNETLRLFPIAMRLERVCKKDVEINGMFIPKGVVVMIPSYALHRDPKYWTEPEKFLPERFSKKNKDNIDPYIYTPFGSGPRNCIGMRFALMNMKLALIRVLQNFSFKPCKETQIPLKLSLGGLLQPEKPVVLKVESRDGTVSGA
Summary of the method: (§2)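 Human recombinant CYP isozymes tested by metabolism of fluorogenic substrates, read by fluorescence. IC50 in µg/mL.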

Plasma [6] = assay: Fraction unbound in human plasma at 10 uM by equilibrium dialysis; type: ADME, cell-free; summary of the method: as §1
Cytochrome P450 2C9 = Cytochrome P450 2C9 (Homo sapiens, UniProt P11712); assay: Inhibition of human recombinant CYP2C9 by fluorescence assay; type: ADME; summary of the method: as §2
Sequence of Cytochrome P450 2C9 (P11712 whole entry): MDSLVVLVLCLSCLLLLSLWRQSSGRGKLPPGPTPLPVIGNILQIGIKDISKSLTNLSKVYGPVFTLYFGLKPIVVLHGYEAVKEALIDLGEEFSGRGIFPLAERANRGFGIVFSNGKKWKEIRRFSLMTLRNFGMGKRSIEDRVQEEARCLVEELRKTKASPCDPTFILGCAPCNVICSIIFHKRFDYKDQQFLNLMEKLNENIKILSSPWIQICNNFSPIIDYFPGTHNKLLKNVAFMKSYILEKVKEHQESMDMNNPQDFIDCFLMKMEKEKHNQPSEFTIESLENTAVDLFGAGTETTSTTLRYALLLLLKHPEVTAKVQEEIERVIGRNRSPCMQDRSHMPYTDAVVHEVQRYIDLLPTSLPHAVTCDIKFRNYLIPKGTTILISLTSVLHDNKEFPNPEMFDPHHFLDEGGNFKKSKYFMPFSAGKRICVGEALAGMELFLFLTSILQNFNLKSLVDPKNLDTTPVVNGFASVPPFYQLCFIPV

[7] = Clearance in mouse microsome at 10 uM by LC/MS/MS analysis; type: ADME, Liver; details: microsomes
Summary of the method: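 Microsomal stability: compound at 10 µM incubated with microsomes. Parent remaining followed over a time course by LC/MS to give clearance per mg protein.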

Cytochrome P450 2D6 = Cytochrome P450 2D6 (Homo sapiens, UniProt P10635); assay: Inhibition of human recombinant CYP2D6 by fluorescence assay; type: ADME; summary of the method: as §2
Sequence of Cytochrome P450 2D6 (P10635 whole entry): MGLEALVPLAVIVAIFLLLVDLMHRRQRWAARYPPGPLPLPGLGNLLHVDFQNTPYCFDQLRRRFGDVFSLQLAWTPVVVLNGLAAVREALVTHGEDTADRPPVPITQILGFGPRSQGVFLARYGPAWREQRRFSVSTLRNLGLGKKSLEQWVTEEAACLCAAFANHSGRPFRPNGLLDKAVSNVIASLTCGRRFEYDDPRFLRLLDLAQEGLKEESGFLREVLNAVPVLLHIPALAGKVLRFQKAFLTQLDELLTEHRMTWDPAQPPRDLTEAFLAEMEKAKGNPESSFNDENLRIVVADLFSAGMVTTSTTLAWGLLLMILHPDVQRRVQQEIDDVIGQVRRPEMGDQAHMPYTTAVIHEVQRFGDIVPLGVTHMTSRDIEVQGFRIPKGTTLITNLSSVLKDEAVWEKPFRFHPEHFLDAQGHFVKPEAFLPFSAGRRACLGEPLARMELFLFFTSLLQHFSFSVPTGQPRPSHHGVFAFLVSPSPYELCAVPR

Cytochrome P450 1A2 = biological target: T2, Cytochrome P450 1A2 (Homo sapiens, UniProt P05177); assay: Inhibition of human recombinant CYP1A2 by fluorescence assay; type: ADME; summary of the method: as §2
T2 sequence (P05177 whole entry): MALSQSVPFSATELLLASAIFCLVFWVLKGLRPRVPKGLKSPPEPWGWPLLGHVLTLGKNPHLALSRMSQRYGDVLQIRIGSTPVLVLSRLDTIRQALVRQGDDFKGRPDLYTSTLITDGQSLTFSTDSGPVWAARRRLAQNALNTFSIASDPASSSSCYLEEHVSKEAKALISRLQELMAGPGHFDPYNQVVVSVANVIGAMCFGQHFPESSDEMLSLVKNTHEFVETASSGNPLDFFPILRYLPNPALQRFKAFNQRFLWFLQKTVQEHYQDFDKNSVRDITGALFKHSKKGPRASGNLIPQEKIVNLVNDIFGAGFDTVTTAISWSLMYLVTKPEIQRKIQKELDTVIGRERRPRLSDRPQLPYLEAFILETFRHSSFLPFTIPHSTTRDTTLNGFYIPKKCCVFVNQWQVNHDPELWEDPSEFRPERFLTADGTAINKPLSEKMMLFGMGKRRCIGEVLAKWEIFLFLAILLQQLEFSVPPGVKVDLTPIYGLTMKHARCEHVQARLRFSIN

[8] = Clearance in mouse hepatocytes at 10 uM assessed per 10^6 cells by LC/MS/MS analysis; type: ADME, cell-based, Liver, Hepatocyte
Summary of the method: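 Hepatocyte stability: compound at 10 µM incubated with hepatocytes. Parent loss over a time course measured by LC/MS/MS, and clearance expressed per 10⁶ cells.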

[9] = Chemical stability in phosphate buffered saline assessed as compound remaining at 10 uM after 24 hrs by LC/MS/MS analysis; type: physicochemical; details: buffer
Summary of the method: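 10 µM solution in phosphate buffered saline held 24 h at 37 °C. Parent remaining quantified by LC/MS.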

Plasma [10] = assay: Metabolic stability in mouse plasma assessed as compound remaining at 10 uM after 24 hrs by LC/MS/MS analysis; type: ADME, cell-free
Summary of the method: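 10 µM compound in mouse plasma incubated 24 h at 37 °C. Percent remaining measured by LC/MS.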

Staphylococcus aureus [11] = assay: Antimicrobial activity against Staphylococcus aureus Smith infected in mouse assessed as suppression of bacteria-induced mortality at 3 to 30 mg/kg, sc administered as single dose 1 hr after bacterial inoculation measured on day 2; type: functional, organism-based
Summary of the method: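 Mice inoculated IP with an LD90-100 of S. aureus Smith in 0.5 mL brain heart infusion broth with 5% mucin (4×10⁵ CFU/mouse for the IP study, 5×10⁵ CFU/mouse for the SC study). Vehicle or test agent given SC or IP 1 h post-infection at 3, 10 or 30 mg/kg. Mortality followed 7 days. ED50 by nonlinear regression.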

Cytochrome P450 2C19 = Cytochrome P450 2C19 (Homo sapiens, UniProt P33261); assay: Inhibition of human recombinant CYP2C19 by fluorescence assay; type: ADME; summary of the method: as §2
Sequence of Cytochrome P450 2C19 (P33261 whole entry): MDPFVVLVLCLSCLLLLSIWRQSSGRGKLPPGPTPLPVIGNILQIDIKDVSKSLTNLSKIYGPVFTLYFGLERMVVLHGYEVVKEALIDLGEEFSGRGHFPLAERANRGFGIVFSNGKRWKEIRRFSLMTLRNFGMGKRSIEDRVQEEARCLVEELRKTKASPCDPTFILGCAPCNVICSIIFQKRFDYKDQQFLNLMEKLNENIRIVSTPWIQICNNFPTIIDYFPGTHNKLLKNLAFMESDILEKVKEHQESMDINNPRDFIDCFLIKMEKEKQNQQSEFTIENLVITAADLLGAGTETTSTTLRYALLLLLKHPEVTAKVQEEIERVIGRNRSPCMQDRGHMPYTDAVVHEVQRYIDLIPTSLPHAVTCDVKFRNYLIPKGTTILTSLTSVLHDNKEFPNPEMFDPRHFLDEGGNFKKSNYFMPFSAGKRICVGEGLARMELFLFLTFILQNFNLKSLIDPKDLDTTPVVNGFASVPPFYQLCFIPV

Staphylococcus aureus [12] = assay: Antimicrobial activity against Staphylococcus aureus Smith infected in ip dosed mouse administered as single dose 1 hr after bacterial inoculation; type: functional
Summary of the method: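 Mice inoculated IP with an LD90-100 of S. aureus Smith (4×10^5 CFU/mouse) in 0.5 mL brain heart infusion broth with 5% mucin. Single IP dose of test substance or vehicle 1 h after inoculation, at 3, 10 or 30 mg/kg. Mortality monitored for 7 days. ED50 by nonlinear regression.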

Staphylococcus aureus [13] = assay: Antimicrobial activity against Staphylococcus aureus Smith infected in sc dosed mouse administered as single dose 1 hr after bacterial inoculation; type: functional
Summary of the method: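 Mice inoculated IP with an LD90-100 of S. aureus Smith (5×10^5 CFU/mouse) in 0.5 mL brain heart infusion broth with 5% mucin. Single SC dose of test substance or vehicle 1 h after inoculation, at 3, 10 or 30 mg/kg. Mortality monitored for 7 days. ED50 by nonlinear regression.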

Plasma [14] = assay: Fraction unbound in mouse plasma at 10 uM by equilibrium dialysis; type: ADME, cell-free; summary of the method: as §1

SMILES: Cc1csc(COc2ccc(F)c(C(N)=O)c2F)n1
MIC [1]: 16 µg/mL (≈ 56.3 µM)

SMILES: COc1cccc(C(N)=O)c1
inhibition [2]: Active | MIC (Staphylococcus aureus [3]): 4100 µg/mL | MIC (Staphylococcus aureus [4]): 2050 µg/mL (≈ 13500 µM)

SMILES: Cc1ccc2sc(COc3ccc(F)c(C(N)=O)c3F)nc2c1
Activity [1]: 8 µg/mL | MIC (Staphylococcus aureus [4]): 4 µg/mL (≈ 12 µM)

SMILES: NC(=O)c1c(F)ccc(OCc2nc3cc(C(F)(F)F)ccc3s2)c1F
Activity [1]: 0.5 µg/mL | MIC (Staphylococcus aureus [4]): 0.25 µg/mL (≈ 0.644 µM)

SMILES: NC(=O)c1c(F)ccc(OCc2nc3cc(N)ccc3s2)c1F
MIC (Staphylococcus aureus [4]): > 64 µg/mL

SMILES: CN(C)c1ccc2sc(COc3ccc(F)c(C(N)=O)c3F)nc2c1
MIC (Staphylococcus aureus [4]): > 64 µg/mL

SMILES: NC(=O)c1c(F)ccc(OCc2nc3cc(Cl)ccc3s2)c1F
PPB (Plasma [5]): 96.4% | IC50 (Cytochrome P450 3A4): > 33.8 µM | Fu (Plasma [6]): 1% | IC50 (Cytochrome P450 2C9): > 33.8 µM | CL [7]: 14 µL/min/mg | IC50 (Cytochrome P450 2D6): > 33.8 µM | IC50 (Cytochrome P450 1A2): > 33.8 µM | CL [8]: 31.2 uL/min/10^6cells | Activity [1]: 0.25 µg/mL | Stability [9]: 99% | Stability (Plasma [10]): 99% | Activity (Staphylococcus aureus [11]): inactive | IC50 (Cytochrome P450 2C19): > 33.8 µM | ED50 (Staphylococcus aureus [12]): 41 mg/kg | ED50 (Staphylococcus aureus [13]): > 30 mg/kg | Fu (Plasma [14]): 3%

SMILES: Cc1cnc(COc2ccc(F)c(C(N)=O)c2F)s1
MIC (Staphylococcus aureus [3]): 256 µg/mL | MIC (Staphylococcus aureus [4]): 256 µg/mL (≈ 900 µM)

SMILES: Cc1cccc2sc(COc3ccc(F)c(C(N)=O)c3F)nc12
Activity [1]: 2050 µg/mL | MIC (Staphylococcus aureus [4]): 16 µg/mL (≈ 47.9 µM)

SMILES: NC(=O)c1c(F)ccc(Oc2nc3ccccc3s2)c1F
MIC (Staphylococcus aureus [3]): > 256 µg/mL | MIC (Staphylococcus aureus [4]): > 256 µg/mL

SMILES: CCOc1ccc2sc(COc3ccc(F)c(C(N)=O)c3F)nc2c1
PPB (Plasma [5]): 96.4% | Activity [1]: 0.125 µg/mL

SMILES: CCCCCCOc1ccc(F)c(C(N)=O)c1F
MIC (Staphylococcus aureus [3]): 32 µg/mL | MIC [1]: 8 µg/mL (≈ 31.1 µM)

SMILES: NC(=O)c1c(F)ccc(OCc2nc3c(-c4ccccc4)cccc3s2)c1F
MIC (Staphylococcus aureus [4]): > 256 µg/mL

Activity [1]: 0.5 µg/mL | MIC (Staphylococcus aureus [4]): 0.5 µg/mL (≈ 1.29 µM)
SMILES: NC(=O)c1c(F)ccc(OCc2nc3cc(-c4ncno4)ccc3s2)c1F

SMILES: NC(=O)c1c(F)ccc(OCc2nc3cc(-c4ncc[nH]4)ccc3s2)c1F
MIC (Staphylococcus aureus [4]): > 64 µg/mL

SMILES: NC(=O)c1c(F)ccc(OCc2nc3cc(Cl)ncc3s2)c1F
MIC (Staphylococcus aureus [3]): 32 µg/mL | MIC (Staphylococcus aureus [4]): 8 µg/mL (≈ 22.5 µM)

SMILES: NC(=O)c1c(F)ccc(OCc2nc3ccccc3o2)c1F
MIC [1]: 256 µg/mL (≈ 841 µM) | MIC (Staphylococcus aureus [4]): 128 µg/mL (≈ 421 µM)

SMILES: NC(=O)c1c(F)ccc(OCc2nc3cccc(-c4ccccc4)c3s2)c1F
MIC (Staphylococcus aureus [4]): > 256 µg/mL

SMILES: NC(=O)c1c(F)ccc(OCc2ccc3ccccc3n2)c1F
MIC (Staphylococcus aureus [3]): 32 µg/mL | MIC [1]: 16 µg/mL (≈ 50.9 µM)

SMILES: COc1ccc2nc(COc3ccc(F)c(C(N)=O)c3F)sc2c1
MIC (Staphylococcus aureus [4]): > 256 µg/mL

SMILES: NC(=O)c1c(F)ccc(OCc2nc3cc(-c4ccccc4)cnc3s2)c1F
PPB (Plasma [5]): 98.5% | MIC (Staphylococcus aureus [3]): 4 µg/mL | MIC (Staphylococcus aureus [4]): 0.5 µg/mL (≈ 1.26 µM)
